ChEMBL document CHEMBL1152538, “Synthesis and biological evaluation of asymmetric gramicidin S analogues containing modified D-phenylalanine residues” (Bioorg Med Chem, 2009)
Converted amounts (≈) assume the structure as drawn. *1 amine or outer side, *2 acyl side, *3 side chain or, on linkers, in order; H or OH if unused. Where a SMILES comes first, the peptide text is derived from it. [ ]: non-standard residue; d: D form. The star is where a group is joined. X4 = O=C([C@H](Cc1ccc(N(Cc2ccccc2)Cc2ccccc2)cc1)N[*:1])[*:2]; X2 = C[N+](C)(C)c1ccc(C[C@H](N[*:1])C(=O)[*:2])cc1; X3 = O=C([C@H](Cc1ccc(NCc2ccccc2)cc1)N[*:1])[*:2]; Phe(4-NH2) = Nc1ccc(C[C@H](N)C(=O)O)cc1; X1 = O=C(C1C2CC3CC(C2)CC1C3)*; Orn = NCCC[C@H](N)C(=O)O; PhAc = O=C(Cc1ccccc1)*; Piv = CC(C)(C)C(=O)*

Experiments:
Staphylococcus aureus [1] = test: Antibacterial activity against Staphylococcus aureus 7323 after 24 to 96 hrs by well microplate assay; type: functional
Method in brief: (§1)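 Strains were kept at -70 °C, grown at 30 °C on sheep-blood Columbia agar, and suspended in saline to OD595 0.1, then diluted 10×. Inoculum was added at 2 µL per 100 µL Nutrient Broth with yeast extract (2 g/400 mL). Peptide stocks were 4 g/L in ethanol, diluted to 1000 mg/L in water, then twofold in broth (64–1 mg/L). Plates were held at 30 °C for 24–96 h. MIC was the lowest concentration inhibiting growth.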

Staphylococcus aureus [2] = test: Antibacterial activity against Staphylococcus aureus 7388 after 24 to 96 hrs by well microplate assay; type: functional; method in brief: as §1
Enterococcus faecalis = test: Antibacterial activity against Enterococcus faecalis 1131 after 24 to 96 hrs by well microplate assay; type: functional; method in brief: as §1
Escherichia coli = test: Antibacterial activity against Escherichia coli ATCC 25922 after 24 to 96 hrs by well microplate assay; type: functional; method in brief: as §1
Pseudomonas aeruginosa [3] = test: Antibacterial activity against Pseudomonas aeruginosa AK1 after 24 to 96 hrs by well microplate assay; type: functional; method in brief: as §1
Pseudomonas aeruginosa [4] = test: Antibacterial activity against Pseudomonas aeruginosa ATCC 19582 after 24 to 96 hrs by well microplate assay; type: functional; method in brief: as §1
Streptococcus mitis [5] = test: Antibacterial activity against Streptococcus mitis BMS after 24 to 96 hrs by well microplate assay; type: functional; method in brief: as §1
Streptococcus mitis [6] = test: Antibacterial activity against Streptococcus mitis ATCC 33399 after 24 to 96 hrs by well microplate assay; type: functional; method in brief: as §1
[7] = Cytotoxicity against human erythrocytes assessed as hemolysis at 1.5 mM after 4 hrs by twofold dilution assay; type: cell-based; conditions: erythrocyte, 1500 µM
[8] = test system: coagulase-negative Staphylococcus; test: Antibacterial activity against coagulase-negative Staphylococcus CNS 5277 after 24 to 96 hrs by well microplate assay
[9] = test system: coagulase-negative Staphylococcus; test: Antibacterial activity against coagulase-negative Staphylococcus CNS 5115 after 24 to 96 hrs by well microplate assay
[10] = test system: coagulase-negative Staphylococcus; test: Antibacterial activity against coagulase-negative Staphylococcus CNS 7368 after 24 to 96 hrs by well microplate assay
[11] = Cytotoxicity against human erythrocytes assessed as hemolysis after 4 hrs by twofold dilution assay; type: cell-based; conditions: Erythrocyte
Method in brief: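 Heparinised blood was spun at 1000g and 10 °C, and erythrocytes were washed three times in 0.85% saline and diluted to 1/25 packed volume. Peptide stocks were 1.5 mM in 30% DMSO/0.5 mM saline, sonicated if suspended, and twofold serially diluted in saline in triplicate rows. 1% Triton-X served as the lysis reference. Cells were incubated at 37 °C for 4 h and centrifuged, and the supernatant was read at A405 for % hemolysis.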

[12] = Cytotoxicity against human erythrocytes assessed as hemolysis at 25 uM after 4 hrs by twofold dilution assay; type: cell-based, Erythrocyte; conditions: read-out: Activity
[13] = Cytotoxicity against human erythrocytes assessed as hemolysis at 12 uM after 4 hrs by twofold dilution assay; type: cell-based, Erythrocyte; conditions: read-out: Activity
Method in brief: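 Freshly drawn heparinised blood was spun at 1000g and 10 °C. The erythrocytes were washed three times in 0.85% saline and diluted to 1/25 packed cell volume. Peptide stock was 1.5 mM in 30% DMSO/saline, sonicated if needed, and serially twofold diluted in saline across 10 wells, with 1% Triton-X as reference. Plates were held at 37 °C for 4 h, then centrifuged, and hemolysis percentage was read from supernatant A405.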

SMILES | MIC (Staphylococcus aureus [1]) | MIC (Staphylococcus aureus [2]) | MIC (Enterococcus faecalis) | MIC (Escherichia coli) | MIC (Pseudomonas aeruginosa [3]) | MIC (Pseudomonas aeruginosa [4]) | MIC (Streptococcus mitis [5]) | MIC (Streptococcus mitis [6]) | Activity [7] | MIC [8] | MIC [9] | MIC [10] | EC50 [11] | hemolysis at 4 h, 25 µM [12] | hemolysis at 4 h, 12 µM [13]
CC(=O)Nc1ccc(C[C@@H]2NC(=O)[C@H](CC(C)C)NC(=O)[C@H](CCCN)NC(=O)[C@H](C(C)C)NC(=O)[C@@H]3CCCN3C(=O)[C@H](Cc3ccccc3)NC(=O)[C@H](CC(C)C)NC(=O)[C@H](CCCN)NC(=O)[C@H](C(C)C)NC(=O)[C@@H]3CCCN3C2=O)cc1 (cyclo(FPV[Orn]L[Phe(4-NH2)](Ac)PV[Orn]L)) | 64 µg/mL (≈ 53.4 µM) | 16 µg/mL (≈ 13.3 µM) | 64 µg/mL (≈ 53.4 µM) | 64 µg/mL (≈ 53.4 µM) | > 64 µg/mL | > 64 µg/mL | 8 µg/mL (≈ 6.67 µM) | 16 µg/mL (≈ 13.3 µM) | Non-toxic | 16 µg/mL (≈ 13.3 µM) | 32 µg/mL (≈ 26.7 µM) | 32 µg/mL (≈ 26.7 µM) | – | – | –
CC(C)C[C@@H]1NC(=O)[C@H](CCCN)NC(=O)[C@H](C(C)C)NC(=O)[C@@H]2CCCN2C(=O)[C@H](Cc2ccccc2)NC(=O)[C@H](CC(C)C)NC(=O)[C@H](CCCN)NC(=O)[C@H](C(C)C)NC(=O)[C@@H]2CCCN2C(=O)[C@H](Cc2ccc(NC(=O)Cc3ccccc3)cc2)NC1=O (cyclo(FPV[Orn]L[Phe(4-NH2)](PhAc)PV[Orn]L)) | 8 µg/mL (≈ 6.28 µM) | 16 µg/mL (≈ 12.6 µM) | 32 µg/mL (≈ 25.1 µM) | 32 µg/mL (≈ 25.1 µM) | > 64 µg/mL | > 64 µg/mL | 8 µg/mL (≈ 6.28 µM) | 16 µg/mL (≈ 12.6 µM) | Non-toxic | 8 µg/mL (≈ 6.28 µM) | 8 µg/mL (≈ 6.28 µM) | 8 µg/mL (≈ 6.28 µM) | 9.35 µM | – | –
CC(C)C[C@@H]1NC(=O)[C@H](CCCN)NC(=O)[C@H](C(C)C)NC(=O)[C@@H]2CCCN2C(=O)[C@H](Cc2ccccc2)NC(=O)[C@H](CC(C)C)NC(=O)[C@H](CCCN)NC(=O)[C@H](C(C)C)NC(=O)[C@@H]2CCCN2C(=O)[C@H](Cc2ccc(NC(=O)C(C)(C)C)cc2)NC1=O (cyclo(FPV[Orn]L[Phe(4-NH2)](Piv)PV[Orn]L)) | 8 µg/mL (≈ 6.45 µM) | 8 µg/mL (≈ 6.45 µM) | 16 µg/mL (≈ 12.9 µM) | 32 µg/mL (≈ 25.8 µM) | 64 µg/mL (≈ 51.6 µM) | 64 µg/mL (≈ 51.6 µM) | 4 µg/mL (≈ 3.22 µM) | 4 µg/mL (≈ 3.22 µM) | – | 8 µg/mL (≈ 6.45 µM) | 8 µg/mL (≈ 6.45 µM) | 8 µg/mL (≈ 6.45 µM) | – | 50% | –
CC(C)C[C@@H]1NC(=O)[C@H](CCCN)NC(=O)[C@H](C(C)C)NC(=O)[C@@H]2CCCN2C(=O)[C@H](Cc2ccccc2)NC(=O)[C@H](CC(C)C)NC(=O)[C@H](CCCN)NC(=O)[C@H](C(C)C)NC(=O)[C@@H]2CCCN2C(=O)[C@H](Cc2ccc(NC(=O)C3C4CC5CC(C4)CC3C5)cc2)NC1=O (some centres not stated) (cyclo(FPV[Orn]L[Phe(4-NH2)](X1)PV[Orn]L)) | 8 µg/mL (≈ 6.07 µM) | 8 µg/mL (≈ 6.07 µM) | 64 µg/mL (≈ 48.5 µM) | > 64 µg/mL | > 64 µg/mL | > 64 µg/mL | 8 µg/mL (≈ 6.07 µM) | 16 µg/mL (≈ 12.1 µM) | Non-toxic | 16 µg/mL (≈ 12.1 µM) | 8 µg/mL (≈ 6.07 µM) | 8 µg/mL (≈ 6.07 µM) | – | – | –
CC(C)C[C@@H]1NC(=O)[C@H](CCCN)NC(=O)[C@H](C(C)C)NC(=O)[C@@H]2CCCN2C(=O)[C@H](Cc2ccccc2)NC(=O)[C@H](CC(C)C)NC(=O)[C@H](CCCN)NC(=O)[C@H](C(C)C)NC(=O)[C@@H]2CCCN2C(=O)[C@H](Cc2ccc([N+](C)(C)C)cc2)NC1=O.[I-] (cyclo(FPV[Orn]L[X2]PV[Orn]L)) | 64 µg/mL | 32 µg/mL | > 64 µg/mL | 64 µg/mL | > 64 µg/mL | > 64 µg/mL | 8 µg/mL | 8 µg/mL | Non-toxic | 16 µg/mL | 16 µg/mL | 32 µg/mL | 134 µM | – | –
CC(C)C[C@@H]1NC(=O)[C@H](CCCN)NC(=O)[C@H](C(C)C)NC(=O)[C@@H]2CCCN2C(=O)[C@H](Cc2ccccc2)NC(=O)[C@H](CC(C)C)NC(=O)[C@H](CCCN)NC(=O)[C@H](C(C)C)NC(=O)[C@@H]2CCCN2C(=O)[C@H](Cc2ccc(NCc3ccccc3)cc2)NC1=O (cyclo(FPV[Orn]L[X3]PV[Orn]L)) | > 64 µg/mL | 64 µg/mL (≈ 51.3 µM) | > 64 µg/mL | > 64 µg/mL | > 64 µg/mL | > 64 µg/mL | 64 µg/mL (≈ 51.3 µM) | 64 µg/mL (≈ 51.3 µM) | – | 64 µg/mL (≈ 51.3 µM) | > 64 µg/mL | 64 µg/mL (≈ 51.3 µM) | – | – | –
CC(C)C[C@@H]1NC(=O)[C@H](CCCN)NC(=O)[C@H](C(C)C)NC(=O)[C@@H]2CCCN2C(=O)[C@H](Cc2ccccc2)NC(=O)[C@H](CC(C)C)NC(=O)[C@H](CCCN)NC(=O)[C@H](C(C)C)NC(=O)[C@@H]2CCCN2C(=O)[C@H](Cc2ccc(N(Cc3ccccc3)Cc3ccccc3)cc2)NC1=O (cyclo(FPV[Orn]L[X4]PV[Orn]L)) | > 64 µg/mL | > 64 µg/mL | > 64 µg/mL | > 64 µg/mL | > 64 µg/mL | > 64 µg/mL | 64 µg/mL (≈ 47.9 µM) | 64 µg/mL (≈ 47.9 µM) | – | 64 µg/mL (≈ 47.9 µM) | > 64 µg/mL | 64 µg/mL (≈ 47.9 µM) | – | – | –
CC(C)C[C@@H]1NC(=O)[C@H](CCCN)NC(=O)[C@H](C(C)C)NC(=O)[C@@H]2CCCN2C(=O)[C@@H](Cc2ccccc2)NC(=O)[C@H](CC(C)C)NC(=O)[C@H](CCCN)NC(=O)[C@H](C(C)C)NC(=O)[C@@H]2CCCN2C(=O)[C@@H](Cc2ccccc2)NC1=O [GRAMICIDIN S] (cyclo(L[dF]PV[Orn]L[dF]PV[Orn])) | 8 µg/mL (≈ 7.01 µM) | 8 µg/mL (≈ 7.01 µM) | 16 µg/mL (≈ 14 µM) | 32 µg/mL (≈ 28 µM) | 64 µg/mL (≈ 56.1 µM) | 8 µg/mL (≈ 7.01 µM) | 8 µg/mL (≈ 7.01 µM) | 4 µg/mL (≈ 3.5 µM) | – | 16 µg/mL (≈ 14 µM) | 16 µg/mL (≈ 14 µM) | 8 µg/mL (≈ 7.01 µM) | 11.7 µM | – | 50%
